Results: ChEMBL document CHEMBL1123566, “Synthesis and cardiac electrophysiological activity of 2- and 3-[(substituted phenyl)alkyl]quinuclidines. Structure-activity relationships” (1987)
Where “and” joins values, the source holds several entries; their conditions need not be identical. Equal entries are not always repeated.

Experiments:
Canis familiaris [1] = assay: Left ventricular refractory period was determined by intravenous administration of two dosages of 3 mg/kg of compound in anesthetized dogs. Value was reported for experiment 1; assay type: functional, Canis lupus familiaris, Cardiac ventricle
Canis familiaris [2] = assay: Mean arterial blood pressure was determined by intraduodenal administration of two dosages of 10 mg/kg of (low dose) compound in anesthetized dogs. Value was reported for experiment 2; assay type: functional, Canis lupus familiaris
Canis familiaris [3] = assay: Left ventricular refractory period was determined by intraduodenal administration of two dosages of 10 mg/kg of (high dose) compound in anesthetized dogs. Value was reported for experiment 1; assay type: functional, Canis lupus familiaris, Cardiac ventricle
Summary of the method: (§1)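 Anesthetized dogs received two intraduodenal doses, the second cumulative (low dose/high dose). Left ventricular FRP and CT were measured 15, 30 and 45 min after dosing. Heart rate and mean blood pressure were taken during nonpacing intervals. Values are percent change from control. The vehicle was 5% dextrose in water/tragacanth. Activity was defined as ≥12% prolongation of FRP or CT.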

Canis familiaris [4] = organism: Canis familiaris; assay: In vitro electrophysiological activity in canine cardiac Purkinje fibres given as maximum % change for action potential duration at 0.1-10 uM concentration; assay type: functional, Canis lupus familiaris, Purkinje fiber
Summary of the method: (§2)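 Canine cardiac Purkinje fibres, intracellular recording at 1 s basic cycle length, over cumulative concentration ranges. Compound 10 mM stock in deionized water diluted into Tyrode's. Each fibre used once as its own control. Value is the maximum % change from control in APD at 95% repolarization, with the concentration where it occurred; both values given if a biphasic response (>20% reversal) occurred.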

Canis familiaris [5] = assay: Heart rate was determined by intraduodenal administration of two dosages of 20 mg/kg of (high dose) compound in anesthetized dogs. Value was reported for experiment 2; assay type: functional, Canis lupus familiaris
Summary of the method: (§3)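 Anesthetized dogs; compound given intraduodenally, generally as two doses, the second a cumulative (high) dose. LV functional refractory period and conduction time measured 15, 30 and 45 min after dosing; heart rate and blood pressure measured during nonpacing intervals. Values are % change from control, given per individual animal. Active if FRP or CT prolonged by ≥12%.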

Canis familiaris [6] = organism: Canis familiaris; assay: In vitro electrophysiological evaluation in canine cardiac Purkinje fibres reported as maximum percent change Vmax concentration range of 0.1-100 uM; assay type: functional; conditions: Canis lupus familiaris; Purkinje fiber
Summary of the method: (§4)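 Canine cardiac Purkinje fibres, intracellular microelectrode recording, paced at a basic cycle length of 1 s. APD95 and Vmax read simultaneously. Compound: 10 mM stock in deionized water, diluted into Tyrode's solution, tested over the stated concentration range. Each fibre used once as its own control. Result is % change from control, given at 10 µM or as the maximum with its concentration. M = <10% decrease or an increase in Vmax.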

Canis familiaris [7] = organism: Canis familiaris; assay: (§5) In vitro electrophysiological evaluation in canine cardiac Purkinje fibres reported as % change for action potential duration at 0.1-100 uM concentration range; assay type: functional, Canis lupus familiaris, Purkinje fiber; summary of the method: as §4
Canis familiaris [8] = assay: Heart rate was determined by intraduodenal administration of two dosages of 10 mg/kg of (low dose) compound in anesthetized dogs. Value was reported for experiment 2; assay type: functional, Canis lupus familiaris; summary of the method: as §3
Canis familiaris [9] = assay: Conduction time was determined by intraduodenal administration of two dosages of 10 mg/kg (low dose) of compound in anesthetized dogs. Value was reported for experiment 2; assay type: functional, Canis lupus familiaris; summary of the method: as §3
Canis familiaris [10] = organism: Canis familiaris; assay: In vitro electrophysiological evaluation in canine cardiac Purkinje fibres reported as % change for action potential duration at 0.1-10 uM concentration range; assay type: functional, Canis lupus familiaris, Purkinje fiber; summary of the method: as §4
Canis familiaris [11] = assay: Left ventricular refractory period was determined by intraduodenal administration of two dosages of 20 mg/kg of (high dose) compound in anesthetized dogs. Value was reported for experiment 2; assay type: functional, Canis lupus familiaris, Cardiac ventricle
Canis familiaris [12] = assay: Heart rate was determined by intraduodenal administration of two dosages of 3 mg/kg of (low dose) compound in anesthetized dogs. Value was reported for experiment 1; assay type: functional, Canis lupus familiaris; summary of the method: as §3
Canis familiaris [13] = organism: Canis familiaris; assay: In vitro electrophysiological activity in canine cardiac Purkinje fibres given as maximum % change for action potential duration at 0.1-100 uM concentration; assay type: functional, Canis lupus familiaris, Purkinje fiber; summary of the method: as §2
Canis familiaris [14] = assay: Mean arterial blood pressure was determined by intraduodenal administration of two dosages of 20 mg/kg of (high dose) compound in anesthetized dogs. Value was reported for experiment 2; assay type: functional, Canis lupus familiaris
Canis familiaris [15] = assay: Conduction time was determined by intraduodenal administration of two dosages of 10 mg/kg(high dose) of compound in anesthetized dogs. Value was reported for experiment 1; assay type: functional, Canis lupus familiaris; summary of the method: as §3
Canis familiaris [16] = assay: Heart rate was determined by intraduodenal administration of two dosages of 10 mg/kg of (high dose) compound in anesthetized dogs. Value was reported for experiment 1; assay type: functional, Canis lupus familiaris; summary of the method: as §3
Canis familiaris [17] = assay: Mean arterial blood pressure was determined by intraduodenal administration of two dosages of 3 mg/kg of (low dose) compound in anesthetized dogs. Value was reported for experiment 1; assay type: functional, Canis lupus familiaris; summary of the method: as §1
Canis familiaris [18] = organism: Canis familiaris; assay: In vitro electrophysiological evaluation in canine cardiac Purkinje fibres reported as maximum percent change Vmax concentration range of 0.1-100 uM; Minimal (<IO%increase or a decrease in CT); assay type: functional; conditions: Canis lupus familiaris; Purkinje fiber; summary of the method: as §4
Canis familiaris [19] = assay: Left ventricular refractory period was determined by intravenous administration of two dosages of 3 mg/kg of compound in anesthetized dogs. Value was reported for experiment 2; assay type: functional, Canis lupus familiaris, Cardiac ventricle
Canis familiaris [20] = assay: Effective dose administered intravenously to elicit Antiarrhythmic efficacy in anesthetized dogs was reported. Value in parenthesis indicates no. of animals effective at that dose.; assay type: functional, Canis lupus familiaris, Heart
Summary of the method: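 Dogs are anesthetized and the chest reopened. Stimulating and recording electrodes go on the myocardium. Reproducible PES-induced sustained VT or VF is confirmed first; SVT is ended by burst pacing and VF by DC countershock. Compound is given iv in 0.9% saline and inducibility retested. A dose counts as effective when SVT/VF cannot be reinduced in two of three animals.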

Canis familiaris [21] = organism: Canis familiaris; assay: In vitro electrophysiological evaluation in canine cardiac Purkinje fibres reported as percent change Vmax concentration range of 0.1-10 uM; Minimal (<IO%increase or a decrease in CT); assay type: functional; conditions: Canis lupus familiaris; Purkinje fiber; summary of the method: as §4
Canis familiaris [22] = assay: Mean arterial blood pressure was determined by intraduodenal administration of two dosages of 10 mg/kg of (high dose) compound in anesthetized dogs. Value was reported for experiment 1; assay type: functional, Canis lupus familiaris; summary of the method: as §1
Canis familiaris [23] = organism: Canis familiaris; assay: In vitro electrophysiological evaluation in canine cardiac Purkinje fibres reported as percent change Vmax concentration range of 0.1-100 uM; assay type: functional; conditions: Canis lupus familiaris; Purkinje fiber; summary of the method: as §4
Canis familiaris [24] = assay: Left ventricular refractory period was determined by intraduodenal administration of two dosages of 10 mg/kg of (low dose) compound in anesthetized dogs. Value was reported for experiment 2; assay type: functional, Canis lupus familiaris, Cardiac ventricle; summary of the method: as §1
Canis familiaris [25] = organism: Canis familiaris; assay: In vitro electrophysiological evaluation in canine cardiac Purkinje fibres reported as percent change Vmax concentration range of 0.1-100 uM; Minimal (<IO%increase or a decrease in CT); assay type: functional; conditions: Canis lupus familiaris; Purkinje fiber; summary of the method: as §4
Canis familiaris [26] = organism: Canis familiaris; assay: as §5; assay type: functional, Canis lupus familiaris, Purkinje fiber; summary of the method: as §4; remark: listed apart in the source
Canis familiaris [27] = assay: Conduction time was determined by intraduodenal administration of two dosages of 3 mg/kg (low dose) of compound in anesthetized dogs. Value was reported for experiment 1; assay type: functional, Canis lupus familiaris; summary of the method: as §3
Canis familiaris [28] = assay: Left ventricular refractory period was determined by intraduodenal administration of two dosages of 3 mg/kg of (low dose) compound in anesthetized dogs. Value was reported for experiment 1; assay type: functional, Canis lupus familiaris, Cardiac ventricle; summary of the method: as §1
Canis familiaris [29] = assay: Conduction time was determined by intraduodenal administration of two dosages of 20 mg/kg (high dose) of compound in anesthetized dogs. Value was reported for experiment 2; assay type: functional, Canis lupus familiaris; summary of the method: as §3
Canis familiaris [30] = organism: Canis familiaris; assay: In vitro electrophysiological evaluation in canine cardiac Purkinje fibres reported as % change for action potential duration at 10 uM at 1-100 uM concentration range; assay type: functional, Canis lupus familiaris, Purkinje fiber; summary of the method: as §4
Canis familiaris [31] = organism: Canis familiaris; assay: In vitro electrophysiological evaluation in canine cardiac Purkinje fibres reported as maximum percent change Vmax concentration range of 1-100 uM; Minimal (<10% decrease or increase in V max).; assay type: functional; conditions: Canis lupus familiaris; Purkinje fiber; summary of the method: as §4
Canis familiaris [32] = organism: Canis familiaris; assay: In vitro electrophysiological evaluation in canine cardiac ventricular muscle reported as % change for the functional refractory period (FRP) at 10 uM at concentration range of 0.1-100 uM; parameters: species or system Canis lupus familiaris, Muscle tissue
Summary of the method: (§6)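 Canine right ventricle and papillary muscle strips in oxygenated Tyrode's solution, fitted with stimulating and recording electrodes. The extra-stimulus conduction-interval method was adapted for in vitro use. FRP and CT were read from a conduction-interval curve before and after various compound concentrations, and expressed as percent change from control. Compounds were taken from 10 mM deionized-water stock into Tyrode's. Each strip was used once as its own control.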

Canis familiaris [33] = organism: Canis familiaris; assay: In vitro electrophysiological evaluation in canine cardiac ventricular muscle reported as % change for conduction time(CT) at 10 uM at 0.1-100 uM concentration range; Minimal (<10% decrease or increase in CT).; assay type: functional, Canis lupus familiaris, Muscle tissue
Canis familiaris [34] = organism: Canis familiaris; assay: In vitro electrophysiological evaluation in canine cardiac Purkinje fibres reported as percent change Vmax at 10 uM at concentration range of 1-100 uM; assay type: functional; conditions: Canis lupus familiaris, Purkinje fiber; summary of the method: as §4
Canis familiaris [35] = organism: Canis familiaris; assay: In vitro electrophysiological evaluation in canine cardiac Purkinje fibres reported as % change for action potential duration at a concentration of 10 uM; assay type: functional, Canis lupus familiaris, Purkinje fiber; summary of the method: as §4
Canis familiaris [36] = organism: Canis familiaris; assay: In vitro electrophysiological activity in canine cardiac occurred is 100 uM; assay type: functional, Canis lupus familiaris, Heart
Canis familiaris [37] = organism: Canis familiaris; assay: In vitro electrophysiological evaluation in canine cardiac Purkinje fibres reported as percent change Vmax at 10 uM at concentration range of 1-100 uM; Minimal (<10% decrease or increase in V max).; assay type: functional; conditions: Canis lupus familiaris, Purkinje fiber; summary of the method: as §4
Canis familiaris [38] = organism: Canis familiaris; assay: In vitro electrophysiological evaluation in canine cardiac ventricular muscle reported as maximum % change for functional refractory period (FRP) at 0.1-100 uM concentration range; concentration at which it occurred is 100 uM; parameters: species or system Canis lupus familiaris, Muscle tissue; summary of the method: as §6
Canis familiaris [39] = organism: Canis familiaris; assay: In vitro electrophysiological evaluation in canine cardiac occurred is 100 uM; assay type: functional; conditions: Canis lupus familiaris; Heart
Canis familiaris [40] = organism: Canis familiaris; assay: In vitro electrophysiological evaluation in canine cardiac ventricular muscle reported as maximum % change for conduction time(CT) at 0.1-100 uM concentration range; Minimal (<10% decrease or increase in CT).; assay type: functional, Canis lupus familiaris, Muscle tissue; summary of the method: as §6

In the case of Cl.Clc1ccc(C/C=C2\CN3CCC2CC3)cc1, the “LV FRP” value (Canis familiaris [1]) was 17%, the Mean blood pressure (Canis familiaris [2]) was 12% and the “LV FRP” value (Canis familiaris [3]) was 3%. The APD95 (Canis familiaris [4]) was 29%, the HR (Canis familiaris [5]) was 1% and the Vmax (Canis familiaris [6]) was -59%. It also gave an APD95 (Canis familiaris [7]) of 16%, an HR (Canis familiaris [8]) of -1% and a CT (Canis familiaris [9]) of 0%. For the same compound, the APD95 (Canis familiaris [10]) was 29%, the “LV FRP” value (Canis familiaris [11]) was 2% and the HR (Canis familiaris [12]) was -2%. The APD95 (Canis familiaris [13]) was 35% and 50%, the Mean blood pressure (Canis familiaris [14]) was 12% and the CT (Canis familiaris [15]) was 3%. The HR (Canis familiaris [16]) was 4%, the Mean blood pressure (Canis familiaris [17]) was 19% and the Vmax (Canis familiaris [18]) was under 10%. The “LV FRP” value (Canis familiaris [19]) was 15%, the Effective dose (Canis familiaris [20]) was 0.1 mg/kg and 0.3 mg/kg and the Vmax (Canis familiaris [21]) was under 10%. The Mean blood pressure (Canis familiaris [22]) was 25%, the Vmax (Canis familiaris [23]) was -12% and the “LV FRP” value (Canis familiaris [24]) was 3%. It also gave a Vmax (Canis familiaris [25]) of under 10%, an APD95 (Canis familiaris [26]) of 50% and a CT (Canis familiaris [27]) of 0%. The “LV FRP” value (Canis familiaris [28]) was 5% and the CT (Canis familiaris [29]) was -4%.

For CCOC(=O)C(CC1C(=O)C2CCN1CC2)C(=O)c1ccc(NS(C)(=O)=O)cc1.Cl (stereo not given), the APD95 (Canis familiaris [30]) was 12%, the Vmax (Canis familiaris [31]) was under 10% and the FRP (Canis familiaris [32]) was 5% and 9%. For the same compound, the CT (Canis familiaris [33]) was under 10%, the Vmax (Canis familiaris [34]) was -24% and the APD95 (Canis familiaris [35]) was 11%. For the same compound, the APD95 (Canis familiaris [36]) was 39% and 40%, the Vmax (Canis familiaris [37]) was under 10% and the FRP (Canis familiaris [38]) was 7% and 16%. It also gave a Vmax (Canis familiaris [39]) of -36% and a CT (Canis familiaris [40]) of under 10%.
